# ChEMBL document CHEMBL4368943 (J Med Chem, 2019)
# How the values were obtained:
# [1] = target: T1, von Hippel-Lindau disease tumor suppressor/Estrogen receptor/Cullin-2 (Homo sapiens, UniProt P03372+P40337+Q13617); experiment: Protac activity against VHL/cullin2/ERalpha in human MCF7 cells assessed as ERalpha degradation by measuring ER protein/GADPH ratio at 1 nM after 4 hrs by Western blot analysis relative to control; format: cell-based
# How it was run: (§1)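 MCF-7 cells (DMEM, 10% FBS, passages 3−8) exposed 4 h. Lysed in RIPA with protease inhibitors; equal protein on 10% SDS-PAGE, PVDF, anti-ERα blot. Membranes stripped and reprobed for GAPDH. ERα/GAPDH ratio normalized to DMSO = 100; DC50 from densitometry of the dose series.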
# [2] = target: T1, von Hippel-Lindau disease tumor suppressor/Estrogen receptor/Cullin-2; experiment: Protac activity against VHL/cullin2/ERalpha in human MCF7 cells assessed as ERalpha degradation by measuring ER protein/GADPH ratio at 10 nM after 4 hrs by Western blot analysis relative to control; format: cell-based; how it was run: as §1
# [3] = target: T1, von Hippel-Lindau disease tumor suppressor/Estrogen receptor/Cullin-2; experiment: Protac activity against VHL/cullin2/ERalpha in human MCF7 cells assessed as ERalpha degradation by measuring ER protein/GADPH ratio at 100 nM after 4 hrs by Western blot analysis relative to control; format: cell-based; how it was run: as §1
# [4] = Binding affinity to His-TEV-tagged VHL (54 to 213 residues) (unknown origin)/Elongin B (1 to 118 residues)/Elongin C (1 to 96 residues) expressed in Escherichia coli BL21(DE3) by FP assay; design: species or system Homo sapiens
# How it was run: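 Competitive FP. Tracer is a fluorescent VHL ligand (Kd 2.3 nM). VHL–ElonginB/C complex and tracer each at 5 nM final, preincubated. Compound in DMSO (5 µL into 95 µL) for 60 min at room temperature with shaking. Ex 485/em 530 nm. IC50 by nonlinear regression; Ki from probe KD and protein/probe concentrations. Duplicate, three independent experiments.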
# T1 sequence (P03372 whole entry, looked up): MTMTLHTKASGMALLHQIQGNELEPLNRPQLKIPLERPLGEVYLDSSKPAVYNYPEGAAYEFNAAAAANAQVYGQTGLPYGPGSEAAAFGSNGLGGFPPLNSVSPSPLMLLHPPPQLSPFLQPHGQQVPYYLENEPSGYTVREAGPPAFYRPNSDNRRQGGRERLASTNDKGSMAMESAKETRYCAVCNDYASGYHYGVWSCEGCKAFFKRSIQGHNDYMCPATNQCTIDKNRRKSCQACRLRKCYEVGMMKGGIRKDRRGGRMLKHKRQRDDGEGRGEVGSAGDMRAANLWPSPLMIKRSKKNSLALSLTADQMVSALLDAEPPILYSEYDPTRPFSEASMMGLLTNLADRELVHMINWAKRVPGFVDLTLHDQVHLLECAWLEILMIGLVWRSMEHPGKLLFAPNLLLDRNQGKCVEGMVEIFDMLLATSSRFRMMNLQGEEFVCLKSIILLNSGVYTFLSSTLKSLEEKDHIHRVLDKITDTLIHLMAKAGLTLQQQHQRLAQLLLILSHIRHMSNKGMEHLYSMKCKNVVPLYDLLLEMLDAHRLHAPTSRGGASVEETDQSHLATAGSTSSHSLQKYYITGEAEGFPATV
# T1 sequence (P40337 whole entry, looked up): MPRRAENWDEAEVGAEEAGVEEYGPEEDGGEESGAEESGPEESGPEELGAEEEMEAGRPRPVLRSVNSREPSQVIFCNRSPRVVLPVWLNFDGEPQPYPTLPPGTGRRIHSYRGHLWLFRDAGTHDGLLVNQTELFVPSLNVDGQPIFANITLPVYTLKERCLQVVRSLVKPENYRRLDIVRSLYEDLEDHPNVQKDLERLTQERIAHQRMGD
# T1 sequence (Q13617 whole entry, looked up): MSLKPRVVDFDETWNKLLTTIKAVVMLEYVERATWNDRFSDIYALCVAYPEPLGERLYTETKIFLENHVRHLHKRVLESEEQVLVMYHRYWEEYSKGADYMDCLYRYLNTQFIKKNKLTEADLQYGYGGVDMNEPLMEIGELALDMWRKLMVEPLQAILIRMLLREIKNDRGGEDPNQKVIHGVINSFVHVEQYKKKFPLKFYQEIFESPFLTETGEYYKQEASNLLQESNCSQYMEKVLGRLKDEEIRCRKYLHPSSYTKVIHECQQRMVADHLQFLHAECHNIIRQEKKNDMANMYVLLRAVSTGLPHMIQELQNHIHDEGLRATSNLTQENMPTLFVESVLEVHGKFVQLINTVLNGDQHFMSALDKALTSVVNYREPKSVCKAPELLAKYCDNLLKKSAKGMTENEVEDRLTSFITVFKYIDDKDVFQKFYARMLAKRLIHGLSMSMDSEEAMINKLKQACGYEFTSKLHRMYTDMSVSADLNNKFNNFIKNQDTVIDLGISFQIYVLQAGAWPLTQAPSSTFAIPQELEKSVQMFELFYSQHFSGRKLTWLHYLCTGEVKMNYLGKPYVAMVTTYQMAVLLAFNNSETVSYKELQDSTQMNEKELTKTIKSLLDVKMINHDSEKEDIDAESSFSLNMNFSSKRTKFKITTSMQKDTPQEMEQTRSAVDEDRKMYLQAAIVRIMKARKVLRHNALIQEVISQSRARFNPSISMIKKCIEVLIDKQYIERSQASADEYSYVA
Compound,Ratio [1],Ratio [2],Ratio [3],IC50 [4]
CCN(CCCCCCCC(=O)N[C@H](C(=O)N1C[C@H](O)C[C@H]1C(=O)N[C@@H](C)c1ccc(C(C)(C)C)cc1)C(C)(C)C)CCOc1ccc(C(=O)c2c(-c3ccc(O)cc3)sc3cc(O)ccc23)cc1,136,112,80,–
CCN(CCCCCC(=O)N[C@H](C(=O)N1C[C@H](O)C[C@H]1C(=O)N[C@@H](C)c1ccc(-c2scnc2C)cc1)C(C)(C)C)CCOc1ccc(C(=O)c2c(-c3ccc(O)cc3)sc3cc(O)ccc23)cc1,26,66,12,–
CCN(CCCCCCCC(=O)N[C@H](C(=O)N1C[C@H](O)C[C@H]1C(=O)N[C@@H](C)c1ccc(C2CC2)cc1)C(C)(C)C)CCOc1ccc(C(=O)c2c(-c3ccc(O)cc3)sc3cc(O)ccc23)cc1,130,75,70,–
CCN(CCCCCCCC(=O)N[C@H](C(=O)N1C[C@H](O)C[C@H]1C(=O)N[C@@H](C)c1ccc(C#N)cc1)C(C)(C)C)CCOc1ccc(C(=O)c2c(-c3ccc(O)cc3)sc3cc(O)ccc23)cc1,110,86,80,–
CCN(CCCC#Cc1cnn(CCC(=O)N[C@H](C(=O)N2C[C@H](O)C[C@H]2C(=O)N[C@@H](C)c2ccc(-c3scnc3C)cc2)C(C)(C)C)c1)CCOc1ccc(C(=O)c2c(-c3ccc(O)cc3)sc3cc(O)ccc23)cc1,70,0.5,0.4,–
CCN(CCCCCCCCCC(=O)N[C@H](C(=O)N1C[C@H](O)C[C@H]1C(=O)N[C@@H](C)c1ccc(-c2scnc2C)cc1)C(C)(C)C)CCOc1ccc(C(=O)c2c(-c3ccc(O)cc3)sc3cc(O)ccc23)cc1,25,0.4,0.3,–
Cc1ncsc1-c1ccc([C@H](C)NC(=O)[C@@H]2C[C@@H](O)CN2C(=O)[C@@H](NC(=O)CCCCCCCN(CCOc2ccc(C(=O)c3c(-c4ccc(O)cc4)sc4cc(O)ccc34)cc2)C2CCC2)C(C)(C)C)cc1,15,4,0.1,–
CCN(CCCCCCCCC(=O)N[C@H](C(=O)N1C[C@H](O)C[C@H]1C(=O)N[C@@H](C)c1ccc(-c2scnc2C)cc1)C(C)(C)C)CCOc1ccc(C(=O)c2c(-c3ccc(O)cc3)sc3cc(O)ccc23)cc1,23,7,3,–
CCN(CCCCCCCC(=O)N[C@H](C(=O)N1C[C@H](O)C[C@H]1C(=O)N[C@@H](C)c1ccc(Cl)cc1)C(C)(C)C)CCOc1ccc(C(=O)c2c(-c3ccc(O)cc3)sc3cc(O)ccc23)cc1,99,87,79,–
Cc1ncsc1-c1ccc([C@H](C)NC(=O)[C@@H]2C[C@@H](O)CN2C(=O)[C@@H](NC(=O)CCCCCCCN(CCOc2ccc(C(=O)c3c(-c4ccc(O)cc4)sc4cc(O)ccc34)cc2)C(C)(C)C)C(C)(C)C)cc1,21,0.2,0,–
CCN(CCCCCCCC(=O)N[C@H](C(=O)N1C[C@H](O)C[C@H]1C(=O)N[C@@H](C)c1ccc(C(C)C)cc1)C(C)(C)C)CCOc1ccc(C(=O)c2c(-c3ccc(O)cc3)sc3cc(O)ccc23)cc1,138,109,78,–
CC(=O)N[C@H](C(=O)N1C[C@H](O)C[C@H]1C(=O)N[C@@H](C)c1ccc(C(C)(C)C)cc1)C(C)(C)C,–,–,–,58.9 µM
Cc1ncsc1-c1ccc([C@H](C)NC(=O)[C@@H]2C[C@@H](O)CN2C(=O)[C@@H](NC(=O)CCCCCCCN(CCOc2ccc(C(=O)c3c(-c4ccc(O)cc4)sc4cc(O)ccc34)cc2)CC2CCC2)C(C)(C)C)cc1,76,1.3,0.2,–
CCN(CCCC(=O)N[C@H](C(=O)N1C[C@H](O)C[C@H]1C(=O)N[C@@H](C)c1ccc(-c2scnc2C)cc1)C(C)(C)C)CCOc1ccc(C(=O)c2c(-c3ccc(O)cc3)sc3cc(O)ccc23)cc1,63,139,135,–
CCN(CCCCCCC(=O)N[C@H](C(=O)N1C[C@H](O)C[C@H]1C(=O)N[C@@H](C)c1ccc(-c2scnc2C)cc1)C(C)(C)C)CCOc1ccc(C(=O)c2c(-c3ccc(O)cc3)sc3cc(O)ccc23)cc1,32,8,6,–
Cc1ncsc1-c1ccc([C@H](C)NC(=O)[C@@H]2C[C@@H](O)CN2C(=O)[C@@H](NC(=O)CCCCCCCN(CCOc2ccc(C(=O)c3c(-c4ccc(O)cc4)sc4cc(O)ccc34)cc2)C(C)C)C(C)(C)C)cc1,28,0.5,0.2,–
CCN(CCOCCOCCC(=O)N[C@H](C(=O)N1C[C@H](O)C[C@H]1C(=O)N[C@@H](C)c1ccc(-c2scnc2C)cc1)C(C)(C)C)CCOc1ccc(C(=O)c2c(-c3ccc(O)cc3)sc3cc(O)ccc23)cc1,183,2.4,1.7,–

Compound,Ratio [1],Ratio [2],Ratio [3],IC50 [4]
CCN(CCOc1ccc(C(=O)c2c(-c3ccc(O)cc3)sc3cc(O)ccc23)cc1)CCC1CCN(CCCC(=O)N[C@H](C(=O)N2C[C@H](O)C[C@H]2C(=O)N[C@@H](C)c2ccc(-c3scnc3C)cc2)C(C)(C)C)CC1,227,91,98,–
CCN(CCCCC(=O)N[C@H](C(=O)N1C[C@H](O)C[C@H]1C(=O)N[C@@H](C)c1ccc(-c2scnc2C)cc1)C(C)(C)C)CCOc1ccc(C(=O)c2c(-c3ccc(O)cc3)sc3cc(O)ccc23)cc1,90,129,92,–
CCN(CCCCCCCC(=O)N[C@H](C(=O)N1C[C@H](O)C[C@H]1C(=O)N[C@@H](C)c1ccc(-c2scnc2C)cc1)C(C)(C)C)CCOc1ccc(Cn2c(-c3ccc(O)cc3)c(C)c3cc(O)ccc32)cc1,74,10,0.2,–
CCN(CCOc1ccc(C(=O)c2c(-c3ccc(O)cc3)sc3cc(O)ccc23)cc1)CCN1CCN(CCCC(=O)N[C@H](C(=O)N2C[C@H](O)C[C@H]2C(=O)N[C@@H](C)c2ccc(-c3scnc3C)cc2)C(C)(C)C)CC1,208,50,24,–
CCN(CCCCCCCC(=O)N[C@H](C(=O)N1C[C@H](O)C[C@H]1C(=O)NCc1ccc(-c2scnc2C)cc1)C(C)(C)C)CCOc1ccc(C(=O)c2c(-c3ccc(O)cc3)sc3cc(O)ccc23)cc1,79,71,62,–
CCC(=C(c1ccccc1)c1ccc(OCCN(CC)CCCCCCCC(=O)N[C@H](C(=O)N2C[C@H](O)C[C@H]2C(=O)N[C@@H](C)c2ccc(-c3scnc3C)cc2)C(C)(C)C)cc1)c1ccccc1,103,97,2.4,–
Cc1ncsc1-c1ccc([C@H](C)NC(=O)[C@@H]2C[C@@H](O)CN2C(=O)[C@@H](NC(=O)CCCCCCCN(C)CCOc2ccc(C(=O)c3c(-c4ccc(O)cc4)sc4cc(O)ccc34)cc2)C(C)(C)C)cc1,27,153,46,–
CCN(CCCCCCCC(=O)N[C@H](C(=O)N1C[C@H](O)C[C@H]1C(=O)N[C@@H](C)c1ccc(-c2scnc2C)cc1)C(C)(C)C)CCOc1ccc([C@@H]2c3ccc(O)cc3CC[C@@H]2c2ccccc2)cc1,74,5,0.3,–
Cc1ncsc1-c1ccc([C@H](C)NC(=O)[C@@H]2C[C@@H](O)CN2C(=O)[C@@H](NC(=O)CCCCCCCN(CCOc2ccc(C(=O)c3c(-c4ccc(O)cc4)sc4cc(O)ccc34)cc2)C2CCCC2)C(C)(C)C)cc1,75,0.3,0.1,–
CCN(CCOCCOCC(=O)N[C@H](C(=O)N1C[C@H](O)C[C@H]1C(=O)N[C@@H](C)c1ccc(-c2scnc2C)cc1)C(C)(C)C)CCOc1ccc(C(=O)c2c(-c3ccc(O)cc3)sc3cc(O)ccc23)cc1,94,0.4,0.4,–
Cc1ncsc1-c1ccc([C@H](C)NC(=O)[C@@H]2C[C@@H](O)CN2C(=O)[C@@H](NC(=O)CCCCCCCN(CCOc2ccc(C(=O)c3c(-c4ccc(O)cc4)sc4cc(O)ccc34)cc2)C2CC2)C(C)(C)C)cc1,20,0.2,0.1,–
CCN(CCC#Cc1cnn(CC(=O)N[C@H](C(=O)N2C[C@H](O)C[C@H]2C(=O)N[C@@H](C)c2ccc(-c3scnc3C)cc2)C(C)(C)C)c1)CCOc1ccc(C(=O)c2c(-c3ccc(O)cc3)sc3cc(O)ccc23)cc1,139,45,24,–
C#Cc1ccc([C@H](C)NC(=O)[C@@H]2C[C@@H](O)CN2C(=O)[C@@H](NC(=O)CCCCCCCN(CC)CCOc2ccc(C(=O)c3c(-c4ccc(O)cc4)sc4cc(O)ccc34)cc2)C(C)(C)C)cc1,90,24,8,–
CCN(CCCCc1cnn(CC(=O)N[C@H](C(=O)N2C[C@H](O)C[C@H]2C(=O)N[C@@H](C)c2ccc(-c3scnc3C)cc2)C(C)(C)C)c1)CCOc1ccc(C(=O)c2c(-c3ccc(O)cc3)sc3cc(O)ccc23)cc1,99,20,12,–
Cc1ncsc1-c1ccc([C@H](C)NC(=O)[C@@H]2C[C@@H](O)CN2C(=O)[C@@H](NC(=O)CCCCCCCN(CCOc2ccc(C(=O)c3c(-c4ccc(O)cc4)sc4cc(O)ccc34)cc2)C2CCCCC2)C(C)(C)C)cc1,68,0.6,0.1,–
CCC(=C(c1ccc(O)cc1)c1ccc(OCCN(CC)CCCCCCCC(=O)N[C@H](C(=O)N2C[C@H](O)C[C@H]2C(=O)N[C@@H](C)c2ccc(-c3scnc3C)cc2)C(C)(C)C)cc1)c1ccccc1,55,24,0.6,–
